Shown are actives, neighbours in structure and some others; about 3.1% of the full set was active somewhere.
GalR3 antag = GalR3 antagonists in HEK293 cells, primary screen, cell-based, fluorescence readout; Galanin receptor type 3 (Homo sapiens), O60755; HEK293 GalR3-CNG cAMP membrane potential fluorescence; galR3 body fused to GalR1 C-terminus; inhibition, % at 3 µM; 0.44% of 360,000 active;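 active = inhibition above the screen-wide average plus 3 SD, cut at about 13% in these data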;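 note: forskolin and galanin both at EC90 stimulate the cells; cAMP rise reported by CNG channel membrane potential dye signal; 0% = forskolin plus galanin with DMSO and 100% = forskolin alone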
Target sequence (O60755 1-299 limits assumed): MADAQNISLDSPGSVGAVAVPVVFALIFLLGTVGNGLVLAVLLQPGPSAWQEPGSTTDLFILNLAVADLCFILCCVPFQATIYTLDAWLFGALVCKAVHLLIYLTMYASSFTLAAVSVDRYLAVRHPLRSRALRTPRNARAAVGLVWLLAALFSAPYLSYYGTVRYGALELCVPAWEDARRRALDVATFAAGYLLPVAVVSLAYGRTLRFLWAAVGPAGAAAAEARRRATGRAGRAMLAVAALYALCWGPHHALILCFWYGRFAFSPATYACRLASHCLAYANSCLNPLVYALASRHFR
OX1R antag-1 = antagonists of human orexin 1 receptor (OX1R) | Orexin/Hypocretin receptor type 1 (Homo sapiens), O43613 | OX1R-expressing cells, FRET antagonist read-out | inhibition, % at 6.6 µM | 1.8% of 330,000 active; in the data active = inhibition mostly above about 38%, no sharp cut-off; inactive = mostly below about 40%;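 note: 0% = agonist challenge alone and 100% = reference antagonist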
OX1R antag-2 = OX1R (HCRTR1) antagonists, primary screen, fluorescence, CHO/OX1R cells, Fluo-8 calcium, orexin A; AID 434989, 2010; 0.43% of 330,000 active; Fluo-8 calcium fluorescence; inhibition, % at 5 µM; Orexin/Hypocretin receptor type 1 (Homo sapiens), O43613;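 active = inhibition above its plate's threshold, mean inhibition of all tested compounds on the plate plus 3 SD, cut at about 37% in these data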;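 note: 0% = orexin A challenge wells and 100% = SB-334867-A antagonist wells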
GPR7 antagonist = GPR7 receptor antagonists, primary screen, cell-based, fluorescence, single concentration; 1.1% of 290,000 active; GPR7-expressing cells, fluorescence antagonist assay; inhibition, % at 4.4 µM; in the data active = inhibition above about 16%, passing the limit was not always enough;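 note: cells stimulated with the agonist NPW; 0% = agonist with vehicle and 100% = vehicle without agonist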
Target sequence (P48145 whole entry, looked up): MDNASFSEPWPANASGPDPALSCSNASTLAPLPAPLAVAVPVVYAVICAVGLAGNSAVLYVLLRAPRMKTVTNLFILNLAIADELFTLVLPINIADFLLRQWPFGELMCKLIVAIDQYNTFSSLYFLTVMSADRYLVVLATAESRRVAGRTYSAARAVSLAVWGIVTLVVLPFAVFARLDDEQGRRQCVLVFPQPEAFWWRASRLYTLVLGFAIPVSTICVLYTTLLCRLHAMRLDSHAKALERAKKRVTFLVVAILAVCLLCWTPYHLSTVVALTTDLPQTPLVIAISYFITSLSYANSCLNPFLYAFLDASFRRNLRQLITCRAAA
CHO parental Ca = ATP-evoked calcium signal inhibitors, parental CHO, primary screen, counter-screen for OX1R antagonist project, cell-based, fluorescence, Fluo-8 calcium dye; inhibition, % at 5.6 µM; parental CHO-K1, ATP-induced calcium, Fluo-8 fluorescence; 0.63% of 330,000 active; AID 463079, 2010;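 active = inhibition above that plate's mean sample inhibition plus 3 SD, cut at about 26% in these data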;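 note: 0% = ATP-challenged DMSO wells and 100% = DMSO wells without ATP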
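Test system: parental CHO cells; detection: calcium-sensitive Fluo-8 fluorescence; evaluation: percent inhibition of calcium signal; also added: ATP as calcium-mobilizing challenge; repeats: one well per compound; control set: ATP-challenged DMSO wells low, unchallenged DMSO wells high; compound: single nominal dose of 5.6 µM per compound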
GalR3 conf = GalR3 antagonist hit confirmation, cell-based, fluorescence, triplicate. inhibition, % at 3 µM. AID 652245, 2013. 59% of 1,600 active. HEK293 GalR3 CNG cAMP biosensor, membrane potential fluorescence; galR3 fused to GalR1 carboxy tail; challenged with forskolin and galanin at EC90. shares compounds with GalR3 antag;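 active = inhibition above the primary screen's cutoff, the mean inhibition of all screened compounds plus 3 SD, cut at about 13% in these data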;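 note: 0% = forskolin plus galanin and 100% = forskolin alone with DMSO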
CNG parental = nonspecific cAMP agonists in parental HEK-CNG cells, counter-screen for GalR3 antagonist project, cell-based, fluorescence, high throughput; AID 652268, 2013; HEK293-CNG parental cells, cAMP membrane potential fluorescence; normalised: DMSO wells 0%, forskolin wells 100%; 10% of 1,600 active; shares compounds with GalR3 antag; activation, % at 3 µM; in the data active = activation above about 1.3%
* = called active by the depositor; . = no result shown.

SMILES	GalR3 antag	OX1R antag-1	OX1R antag-2	GPR7 antagonist	CHO parental Ca	GalR3 conf	CNG parental
COc1ccc(COC(=O)C2=C(C)NC(=O)NC2c2ccc(O)c(OC)c2)cc1 (stereo not drawn)	8	8	-12	1	-9	.	.
CC(C)[C@@H]1O[C@H](CCc2ccccc2)CC2=C1C(=O)OC(C)(C)O2	-8	.	.	.	.	.	.
O=c1[nH]c2cccnc2c2ccsc12	23*	9	-28	10	2	17*	0
CC(=O)Nc1ccc(-c2csc(NC(=O)C3CC(=O)N(c4ccc5c(c4)OCCO5)C3)n2)cc1 (stereo not drawn)	14*	6	-7	-6	-4	4	0
CCCN(CC(=O)Nc1ccc(Cl)cc1Cl)Cc1cc(=O)n2ccsc2n1	17*	37	-31	-7	-22	24*	0
Cc1csc(NC(=O)c2ccc(C(=O)Nc3nc(C)cs3)cc2)n1	.	-4	-13	-6	-5	.	.
COC(=O)C1=C(C)N(Cc2ccccc2C(F)(F)F)C(=NCc2ccc3c(c2)OCO3)NC1c1ccccc1C(F)(F)F (stereo not drawn)	-6	.	.	.	.	.	.
C=CCn1c(SC2CCOC2=O)nc2sc(C)c(C)c2c1=O (stereo not drawn)	35*	-15	-20	-12	-10	36*	0
Cc1oc2c(C)c3oc(=O)c(CCC(=O)N4C[C@H]5C[C@@H](C4)c4cccc(=O)n4C5)c(C)c3cc2c1C	15*	10	-15	-7	-22	7	0
Cn1c(=O)c2c(nc(NCCCN3CCOCC3)n2Cc2ccc(Cl)cc2)n(C)c1=O	14*	18	-30	-10	-9	15*	0
O=C(COc1ccc(C(=O)c2ccccc2)cc1)Nc1cccnc1	97*	18	8	11	52*	108*	0
COc1ccc(Cn2nc(C(=O)O)c3ccccc3c2=O)cc1F	0	12	-25	-10	-25	.	.
Cc1ccc(NC(=O)COc2ccc(N(C)C(=O)C(C)(C)C)cc2)cc1S(=O)(=O)N1CCCCC1	93*	20	73*	.	78*	105*	-1
CCCCOc1ccc(C(=O)Nc2ccncc2)cc1	57*	61	45*	1	42*	102*	0
COc1cc2ccccc2cc1C(=O)Nc1ccccc1Cl	-10	1	19	2	-17	.	.
C[C@H](O)[C@@H]1C(=O)N2CCc3c([nH]c4cccc(-c5ccccc5)c34)[C@@H]2C[C@@H]1N(C)C(=O)Nc1ccccc1	-7	.	.	.	.	.	.
Cc1cc(Br)c(OCc2ccc(C(=O)N/N=C3\CC4CC=CC34)cc2)c(Br)c1 (stereo not drawn)	27*	14	2	-11	-10	46*	0
COc1ccccc1NC(=O)c1ccccc1NS(=O)(=O)c1cccs1	-2	35	-21	7	-10	.	.
CCc1nc(C)cn1S(=O)(=O)c1cc(C)c(OC)c(C)c1C	26*	24	2	4	31*	82*	1
COC(=O)CC1C(=O)NCCN1C(=O)c1oc2c(C)c(C)ccc2c1C (stereo not drawn)	-4	.	.	.	.	.	.
Cc1cccc(C)c1Nc1nnc(SCc2cc([N+](=O)[O-])cc3c2OCOC3)s1	-5	14	-5	2	-13	.	.
CC(C)(C)C(=O)c1c(N)[nH]c(C(=O)c2ccccc2)c1-c1ccc([N+](=O)[O-])cc1	1	.	.	.	.	.	.
Cc1ccc(S(=O)(=O)N2CCN(CCO)CC2)cc1-c1nnc2c3ccccc3c(C)nn12	30*	6	-25	-5	-4	43*	2.9*
CS(=O)(=O)N1CCN(c2ccnc3cc(Cl)ccc23)CC1	-2	12	-18	-9	-16	.	.
OC(c1ccccc1)(c1ccccc1)C1CCN(CCCOc2ccc(C(F)(F)F)cc2)CC1	-6	.	.	.	.	.	.
SMILES	GalR3 antag	OX1R antag-1	OX1R antag-2	GPR7 antagonist	CHO parental Ca	GalR3 conf	CNG parental
COc1ccc(C(=O)CSc2nnc(Cn3cnc4ccccc43)o2)cc1	95*	30	35	4	38*	111*	-1
C=CCSc1nnc(-c2cc3c(C(F)(F)F)nn(C)c3s2)n1C	-8	18	2	7	1	.	.
CCOc1ccc(Br)cc1/C(C)=N\NC1=NCCN1	65*	12	-16	17	-6	80*	4.9*
O=C1c2ccccc2C(=O)N1c1ccc(Cl)cc1	.	14	-8	-10	-12	.	.
CC(C(=O)Nc1ccc2[nH]c(=O)[nH]c2c1)N1CCN(Cc2ccc3c(c2)OCO3)CC1 (stereo not drawn)	13*	5	-5	.	-6	13*	0
COc1ccc(-[n+]2c(C)cc(/C=C3\Sc4ccccc4N3C)cc2C)cc1	82*	56*	31	31*	46*	103*	-1
COc1ccc(N2C(=O)c3cccc4cc(Br)cc(c34)C2=O)cc1	-5	14	-5	-14	-10	.	.
COc1ccc(-c2csc3nc[nH]c(=O)c23)cc1	-6	14	-11	-2	-3	.	.
CCOc1ccc(C2C(C(=O)c3ccc(C)o3)=C(O)C(=O)N2c2nc(C)c(C(=O)OC)s2)cc1 (stereo not drawn)	13*	-11	-29	-3	-5	15*	0
COc1cccc(-c2ccc3c(c2)[C@@H]2C[C@H]4[C@@H](CN2CC3)[C@H](C)ON4C)c1	-4	.	.	.	.	.	.
CC(CC(=O)Nc1ccc(Cl)c(S(=O)(=O)N2CCOCC2)c1)c1ccccc1 (stereo not drawn)	96*	.	.	.	.	120*	-1
CCCNC(=O)C1(C)CCCN(C(=O)c2ccc3ccccc3c2)C1 (stereo not drawn)	-4	.	.	.	.	.	.
O=C(Cn1nc(-c2ccccc2)c2ccccc2c1=O)Nc1ccc(O)cc1	14*	8	-10	5	4	1	-1
Cc1c(N=N/C(C(=O)Nc2ccccc2)=C(/O)c2ccccc2)c(=O)n(-c2ccccc2)n1C	-2	28	-10	-7	-17	.	.
O=C(c1ccccc1)N1CCC2CCN(CCc3ccccc3)CC21 (stereo not drawn)	-7	.	.	.	.	.	.
CC(C)c1[nH]nc2c1C(c1cccc(C(F)(F)F)c1)NC2=O (stereo not drawn)	-4	.	.	.	.	.	.
CC(C)CC(=O)c1c(O)cc(O)c2c1OC1=C(C(=O)C(C)(C)C(=O)C1(C)C)C2CC(C)C (stereo not drawn)	-6	.	.	.	.	.	.
